Assay results taken from paper PMC3949125 (Proteins, 2013).
Values belong to the molecule of their own block, whether it stands above or below them.

Assays:
[1] = target: human BCL2 (residues 1–218) (Homo sapiens, UniProt P10415); test: Isothermal titration calorimetry of BECN1 BH3D-derived peptides binding to BCL2; settings: ITC, 25°C, pH 7.5
How it was run: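 Soluble human BCL2 (1–218, C-terminal transmembrane helix removed) and synthetic BH3D-derived peptides (HPLC-purified >95%, mass confirmed by electrospray MS) were co-dialysed against 50 mM HEPES pH 7.5, 150 mM NaCl, 2 mM β-mercaptoethanol. BCL2 sat in the cell and peptide was titrated in at 25°C over 25 injections. Kd came from fitting an independent binding model.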

[2] = target: Soluble human BCL2 (residues 1-218), lacking the C-terminal transmembrane helix (human, UniProt P10415 1-218); test: ITC
Sequence of Soluble human BCL2 (residues 1-218), lacking the C-terminal transmembrane helix (P10415 1-218): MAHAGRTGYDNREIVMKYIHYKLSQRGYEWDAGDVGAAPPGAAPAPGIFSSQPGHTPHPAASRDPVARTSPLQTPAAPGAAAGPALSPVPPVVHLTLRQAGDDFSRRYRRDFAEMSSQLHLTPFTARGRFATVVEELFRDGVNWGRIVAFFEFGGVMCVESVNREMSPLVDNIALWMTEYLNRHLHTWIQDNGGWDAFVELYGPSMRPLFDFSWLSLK

Sequence of human BCL2 (residues 1–218) (P10415 1-218): as above

- Binding to BCL2 (in words) [1]: abolished
Molecule: F123A: BECN1 BH3D-derived peptide with Ala substitution of F123 (DGGTMENLSRRLKVTGDLADIMSGQT) [Mutant F123A]

- Binding to BCL2 (in words) [1]: abolished
- Binding to BCL2 (in words) ([1]; listed as DS BH3D): does not bind
Molecule: G120E+D121A: BECN1 BH3D-derived peptide with double G120E+D121A substitution (DS) (DGGTMENLSRRLKVTEALFDIMSGQT)

- Binding to BCL2 (in words) [1]: abolished
Molecule: L112A: BECN1 BH3D-derived peptide with Ala substitution of L112 (DGGTMENASRRLKVTGDLFDIMSGQT) [Mutant L112A]

- Binding to BCL2 (in words) [1]: abolished
Molecule: L116A: BECN1 BH3D-derived peptide with Ala substitution of L116 (DGGTMENLSRRAKVTGDLFDIMSGQT) [Mutant L116A]

- Kd [2]: 10.4 ± 3.5 µM
- dH [2]: -4.25 ± 1.55 kcal/mol
B1: human BECN1 BH3D peptide (residues 105-130) (peptide)
peptide: DGGTMENLSRRLKVTGDLFDIMSGQT

- dH [2]: -3.78 ± 0.693 kcal/mol
B2: M109A BECN1 BH3D peptide (peptide, UniProt Q14457 105-130, looked up)
peptide: DGGTAENLSRRLKVTGDLFDIMSGQT

- dH [2]: -5.11 ± 1.1 kcal/mol
B3: K117Q BECN1 BH3D peptide (peptide, UniProt Q14457 105-130, looked up)
peptide: DGGTMENLSRRLQVTGDLFDIMSGQT
